Activity calls are given as the source filed them. The rule behind the calls is not given here.
How the values were obtained:
SW1573 [1] = assay: Growth inhibition of human SW1573 cells overexpressing P-glycoprotein measured after 48 hrs in presence of verapamil by SRB colorimetric assay; assay type: functional
Method in brief: (§1)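 NCI-based protocol with sulforhodamine B read-out. Cells grown in RPMI 1640 with 5% FBS and 1 mM glutamine at 37 °C, 5% CO₂. Seeded 2500 (A549, HBL-100, HeLa, SW1573), 5000 (T-47D, WiDr, SW1573/P-gp) or 7000 (BJ-hTERT) cells/well. Exposed 48 h to serial decimal dilutions, 0.001–100 μM, from 40 mM DMSO stock. GI50 by NCI formulas; mean of three or more experiments ± SD.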

SW1573 [2] = assay: Growth inhibition of human SW1573 cells overexpressing P-glycoprotein measured after 48 hrs in absence of verapamil by SRB colorimetric assay; assay type: functional; method in brief: as §1
HeLa [3] = assay: Growth inhibition of human HeLa cells measured after 48 hrs by SRB colorimetric assay; assay type: functional
Method in brief: (§2)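 NCI-based protocol with sulforhodamine B read-out. Seeded 2500 (A549, HBL-100, HeLa, SW1573), 5000 (T-47D, WiDr, SW1573/P-gp) or 7000 (BJ-hTERT) cells/well. Exposed 48 h to serial decimal dilutions, 0.001–100 μM, from 40 mM DMSO stock. GI50 by NCI formulas; mean of three or more experiments ± SD.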

HeLa [4] = assay: Inhibition of colony formation in human HeLa cells assessed as reduction in number of colonies at one third of GI50 concentration measured after 7 days by crystal violet staining based analysis; assay type: functional, cell-based; settings: time 7.0 day
Method in brief: (§3)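 HeLa and SW1573 seeded at 400 cells/well, dosed next day at GI50/3 and GI50 for the given line. Exposed seven days, fixed in methanol, stained with 0.5% w/v crystal violet. Colonies counted by automatic image segmentation.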

HeLa [5] = assay: Induction of morphological changes in human HeLa cells assessed as membrane rupture at 20 uM measured after 12 hrs by imaging based analysis; assay type: functional, cell-based
Method in brief: (§4)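 HeLa and SW1573 seeded at 100,000 cells/dish. After 24 h, medium switched to phenol-red-free RPMI 1640 and 20 μM added. Label-free holotomographic 3D live imaging of a 236 × 236 μm field, 10–20 cells initially, every 3 min for 15 h. Average dry mass density measured per cell at each cycle; morphology scored against untreated cells.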

SW1573 [6] = assay: Growth inhibition of human SW1573 cells measured after 48 hrs in presence of verapamil by SRB colorimetric assay; assay type: functional; method in brief: as §1
HeLa [7] = assay: Induction of morphological changes in human HeLa cells assessed as release of cellular content at 20 uM measured after 12 hrs by imaging based analysis; assay type: functional, cell-based; method in brief: as §4
SW1573 [8] = assay: Inhibition of colony formation in human SW1573 cells assessed as reduction in colony size at one third of GI50 concentration measured after 7 days by crystal violet staining based analysis; assay type: functional, cell-based; settings: time 7.0 day; method in brief: as §3
SW1573 [9] = assay: Induction of morphological changes in human SW1573 cells assessed as decrease in cell volume at 20 uM measured after 5 hrs by microscopy based analysis; assay type: functional; method in brief: as §4
A549 = assay: Growth inhibition of human A549 cells measured after 48 hrs by SRB colorimetric assay; assay type: functional; method in brief: as §2
WiDr = assay: Growth inhibition of human WiDr cells measured after 48 hrs by SRB colorimetric assay; assay type: functional; method in brief: as §2
BV-2 [10] = assay: Protection against LPS induced inflammation in mouse BV-2 cells assessed as decrease in IL1-beta mRNA expression at 10 uM incubated for 24 hrs with LPS stimulation by qRT-PCR analysis
BV-2 [11] = assay: Protection against LPS induced inflammation in mouse BV-2 cells assessed as decrease in Tnf-alpha mRNA expression at 10 uM incubated for 24 hrs with LPS stimulation by qRT-PCR analysis
SW1573 [12] = assay: Induction of apoptosis in human SW1573 cells assessed as membrane blebbing at 20 uM measured upto 15 hrs by microscopy based analysis; assay type: functional, cell-based; method in brief: as §4
HeLa [13] = assay: Induction of morphological changes in human HeLa cells assessed as production of filmy bubbles at 20 uM measured after 12 hrs by imaging based analysis; assay type: functional, cell-based; method in brief: as §4
HeLa [14] = assay: Induction of morphological changes in human HeLa cells at 20 uM measured after 12 hrs by imaging based analysis
HeLa [15] = assay: Induction of morphological changes in human HeLa cells assessed as increase in average dry mass density at 20 uM measured after 15 hrs by imaging based analysis; assay type: functional, cell-based; method in brief: as §4
[16] = target: Mitogen-activated protein kinase 14 (Mus musculus) (UniProt P47811); assay: Inhibition of LPS-stimulated p38 alpha phosphorylation in mouse BV-2 cells at 10 uM measured after 15 to 90 mins by Western blot analysis; assay type: cell-based; settings: time 15-90 min
Method in brief: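 Bv.2 cells exposed with or without LPS for 15–90 min. Protein extracts run on SDS-PAGE, blotted to PVDF, probed with anti-phospho-p38α MAPK and anti-total p38α MAPK (1:1000), ECL detection. Quantified by densitometry, mean ± SEM, n = 3.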

HeLa [17] = assay: Induction of morphological changes in human HeLa cells assessed as cell shrinkage at 20 uM measured after 5 hrs by microscopy based analysis; assay type: functional; method in brief: as §4
SW1573 [18] = assay: Induction of morphological changes in human SW1573 cells assessed as formation of apoptotic bodies at 20 uM measured after 5 hrs by microscopy based analysis; assay type: functional, cell-based; method in brief: as §4
HeLa [19] = assay: Induction of morphological changes in human HeLa cells assessed as signal transition to necrotic stage at 20 uM measured after 12 hrs by imaging based analysis; assay type: functional, cell-based; method in brief: as §4
SW1573 [20] = assay: Inhibition of colony formation in human SW1573 cells assessed as reduction in colony size at GI50 concentration measured after 7 days by crystal violet staining based analysis; assay type: functional, cell-based; settings: time 7.0 day; method in brief: as §3
HeLa [21] = assay: Induction of morphological changes in human HeLa cells assessed as formation of apoptotic bodies at 20 uM measured after 5 hrs by microscopy based analysis; assay type: functional, cell-based; method in brief: as §4
SW1573 [22] = assay: Growth inhibition of human SW1573 cells measured after 48 hrs in absence of verapamil by SRB colorimetric assay; assay type: functional; method in brief: as §1
SW1573 [23] = assay: Inhibition of colony formation in human SW1573 cells assessed as reduction in number of colonies at one third of GI50 concentration measured after 7 days by crystal violet staining based analysis; assay type: functional, cell-based; settings: time 7.0 day; method in brief: as §3
T47D = assay: Growth inhibition of human T47D cells measured after 48 hrs by SRB colorimetric assay; assay type: functional; method in brief: as §2
HeLa [24] = assay: Induction of morphological changes in human HeLa cells assessed as decrease in cell volume at 20 uM measured after 5 hrs by microscopy based analysis; assay type: functional; method in brief: as §4
SW1573 [25] = assay: Induction of morphological changes in human SW1573 cells assessed as cell shrinkage at 20 uM measured after 5 hrs by microscopy based analysis; assay type: functional; method in brief: as §4

Chain of Mitogen-activated protein kinase 14 (Mus musculus) (P47811 whole entry): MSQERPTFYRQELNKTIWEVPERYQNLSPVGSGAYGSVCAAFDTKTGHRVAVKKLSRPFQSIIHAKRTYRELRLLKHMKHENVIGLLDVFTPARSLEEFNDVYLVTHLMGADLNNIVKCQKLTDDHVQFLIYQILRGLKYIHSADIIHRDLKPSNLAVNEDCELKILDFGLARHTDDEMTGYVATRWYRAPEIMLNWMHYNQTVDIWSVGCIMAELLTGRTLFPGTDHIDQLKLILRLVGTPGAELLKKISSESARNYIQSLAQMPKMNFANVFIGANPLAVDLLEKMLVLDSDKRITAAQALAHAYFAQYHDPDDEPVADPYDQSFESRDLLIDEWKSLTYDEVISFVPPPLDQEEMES

- GI50 (SW1573 [1]): 11 µM
- GI50 (SW1573 [2]): 5.3 µM
- GI50 (HeLa [3]): 4.5 µM
- GI50 (SW1573 [6]): 15 µM
- GI50 (A549): 4.6 µM
- inhibition [16]: inactive
- GI50 (SW1573 [22]): 3.3 µM
- GI50 (T47D): 18 µM
SMILES: CCCCCCCCCCCCS(=O)(=O)[C@@H]1[C@H](F)[C@@H](O)[C@H](O)[C@H]2COC(=O)N21
- inhibition (HeLa [4]): Active
- Activity (HeLa [5]): Active
- Activity (HeLa [7]): Active
- inhibition (SW1573 [8]): Active
- Activity (SW1573 [9]): Active
- GI50 (WiDr): 20 µM
- Activity (BV-2 [10]): Active
- Activity (BV-2 [11]): Active
- Activity (SW1573 [12]): inactive
- Activity (HeLa [13]): Active
- Activity (HeLa [14]): Active
- Activity (HeLa [15]): Active
- Activity (HeLa [17]): Active
- Activity (SW1573 [18]): Active
- Activity (HeLa [19]): Active
- inhibition (SW1573 [20]): Active
- Activity (HeLa [21]): Active
- inhibition (SW1573 [23]): Active
- Activity (HeLa [24]): Active
- Activity (SW1573 [25]): Active

From ChEMBL document CHEMBL5321236, “Fluoro-labelled sp2-iminoglycolipids with immunomodulatory properties” (Eur J Med Chem, 2023)
